Results from ChEMBL document CHEMBL2146419, “Effects of polyphenol compounds on influenza A virus replication and definition of their mechanism of action” (Bioorg Med Chem, 2012).
Activity calls are given as the source filed them. The calls are words filed in the database; no cut-off is given here.

Legend:
Influenza A virus [1] = test: Antiviral activity against Influenza virus A/Puerto Rico/8/34 H1N1 infected in dog MDCK cells assessed as reduction in neuraminidase expression at 10 ug/mL after 24 hrs by immunoblotting analysis relative to control; type: functional, A/Puerto Rico/8/1934(H1N1); set-up: scale not given: the % may be the effect or the level left
Procedure, shortened: (§1)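 PR8-infected MDCK cells, untreated or treated, were lysed at 24 h. Homogenates were run on 12% gels under reducing conditions, blotted to nitrocellulose and probed with goat polyclonal anti-influenza antibodies. Densitometry was expressed as the ratio of each viral protein to actin, relative to untreated infected cells.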

MDCK [2] = test: Cytotoxicity against dog MDCK cells assessed as morphological alterations at 20 to 40 ug/mL incubated for 24 hrs followed by compound wash out measured after 24 hrs by microscopic analysis; type: cell-based, Canis lupus familiaris
Procedure, shortened: (§2)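 Confluent MDCK monolayers plated at 2×10^5/ml were treated after 24 h with compound at 5–40 μg/ml and incubated a further 24 h. Assessed by microscopic examination of morphology, Trypan blue exclusion for viability, and cell counts for multiplication rate.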

Influenza A virus [3] = test: Antiviral activity against Influenza virus A/Puerto Rico/8/34 H1N1 infected in dog MDCK cells assessed as reduction in matrix protein 1 expression at 10 ug/mL after 24 hrs by immunoblotting analysis relative to control; type: functional, organism-based; conditions: A/Puerto Rico/8/1934(H1N1); procedure, shortened: as §1
Influenza A virus [4] = test: Antiviral activity against Influenza virus A/Puerto Rico/8/34 H1N1 infected in dog MDCK cells assessed as inhibition of viral replication at 10 ug/mL incubated at 1 hr post-infection measured after 24 hrs by hemagglutininating unit assay relative to control; type: functional; conditions: A/Puerto Rico/8/1934(H1N1)
Procedure, shortened: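 MDCK cells infected with PR8; 1 h after adsorption they were washed, and compound (5–20 μg/ml) or DMSO was added and kept on throughout. Virus released into the supernatant was titrated by HAU assay 24 h p.i. Yield is a percentage of control infected cells given 0.02% DMSO. Means of four experiments, each in duplicate.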

Influenza A virus [5] = test: Antiviral activity against Influenza virus A/Puerto Rico/8/34 H1N1 infected in dog MDCK cells at 10 ug/mL incubated for 8 hrs post-infection followed by compound washout measured after 24 hrs by hemagglutininating unit assay relative to control; type: functional, A/Puerto Rico/8/1934(H1N1)
Procedure, shortened: (§3)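 Compound added to PR8-infected MDCK cells immediately after virus challenge, then removed at 2, 4, 6, 8 or 24 h p.i. Supernatant virus yield was measured by HAU at 24 h p.i. and expressed as a percentage of DMSO-treated control infected cells. Means of two experiments, each in duplicate.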

MDCK [6] = test: Inhibition of PKC/p38MAPK-mediated nuclear-cytoplasmic viral nucleoprotein export in dog MDCK cells infected with Influenza virus A/Puerto Rico/8/34 H1N1 measured at 8 hrs post-infection by inmmunofluorescence; type: cell-based; conditions: Canis lupus familiaris
Procedure, shortened: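 MDCK cells were infected with PR8 at 1 M.O.I. for single-cycle replication. At 8 h p.i. cells were fixed, permeabilized and stained with DAPI, then with anti-NP primary and FITC-conjugated secondary antibody. NP localization was assessed by fluorescence microscopy.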

Influenza A virus [7] = test: Antiviral activity against Influenza virus A/Puerto Rico/8/34 H1N1 infected in dog MDCK cells assessed as reduction in nucleoprotein expression at 10 ug/mL after 24 hrs by immunoblotting analysis relative to control; type: functional, organism-based; conditions: A/Puerto Rico/8/1934(H1N1); procedure, shortened: as §1
Influenza A virus [8] = test: Antiviral activity against Influenza virus A/Puerto Rico/8/34 H1N1 infected in dog MDCK cells at 10 ug/mL incubated for 4 hrs post-infection followed by compound washout measured after 24 hrs by hemagglutininating unit assay; type: functional, organism-based; conditions: A/Puerto Rico/8/1934(H1N1); procedure, shortened: as §3
Influenza A virus [9] = test: Antiviral activity against Influenza virus A/Puerto Rico/8/34 H1N1 infected in dog MDCK cells at 10 ug/mL incubated for 2 hrs post-infection followed by compound washout measured after 24 hrs by hemagglutininating unit assay; type: functional, organism-based; conditions: A/Puerto Rico/8/1934(H1N1); procedure, shortened: as §3
Influenza A virus [10] = test: Antiviral activity against Influenza virus A/Puerto Rico/8/34 H1N1 infected in dog MDCK cells assessed as reduction in hemagglutininin expression at 10 ug/mL after 24 hrs by immunoblotting analysis relative to control; type: functional, organism-based; conditions: A/Puerto Rico/8/1934(H1N1); procedure, shortened: as §1
Influenza A virus [11] = test: Antiviral activity against Influenza virus A/Puerto Rico/8/34 H1N1 infected in dog MDCK cells at 10 ug/mL incubated for 6 hrs post-infection followed by compound washout measured after 24 hrs by hemagglutininating unit assay relative to control; type: functional, A/Puerto Rico/8/1934(H1N1); procedure, shortened: as §3
Influenza A virus [12] = test: Antiviral activity against Influenza virus A/Puerto Rico/8/34 H1N1 infected in dog MDCK cells at 10 ug/mL incubated for 24 hrs post-infection followed by compound washout measured after 24 hrs by hemagglutininating unit assay relative to control; type: functional, A/Puerto Rico/8/1934(H1N1); procedure, shortened: as §3
MDCK [13] = test: Restoration of GSH level in dog MDCK cells infected with Influenza virus A/Puerto Rico/8/34 H1N1 measured at 24 hrs post-infection by DTNB-based colometric assay; type: functional, cell-based; conditions: Canis lupus familiaris
Procedure, shortened: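 MDCK cells, infected or mock-infected and treated, were assayed for intracellular GSH and GSSG with a glutathione assay kit at 24 h p.i. Results are in nmol per mg protein, as the mean of two experiments each in duplicate, compared against mock-infected cells.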

Influenza A virus [14] = test: Antiviral activity against Influenza virus A/Puerto Rico/8/34 H1N1 infected in dog MDCK cells assessed as reduction in hemagglutininin expression at 20 ug/mL after 24 hrs by immunoblotting analysis relative to control; type: functional, A/Puerto Rico/8/1934(H1N1); set-up: scale not given: the % may be the effect or the level left; procedure, shortened: as §1
Influenza A virus [15] = test: Antiviral activity against Influenza virus A/Puerto Rico/8/34 H1N1 infected in dog MDCK cells assessed as reduction in matrix protein 1 expression at 20 ug/mL after 24 hrs by immunoblotting analysis relative to control; type: functional, A/Puerto Rico/8/1934(H1N1); set-up: scale not given: the % may be the effect or the level left; procedure, shortened: as §1
MDCK [16] = test: Cytotoxicity against dog MDCK cells assessed as morphological alterations at 40 ug/mL incubated for 24 hrs followed by compound wash out measured after 24 hrs by microscopic analysis; type: cell-based, Canis lupus familiaris; procedure, shortened: as §2
Influenza A virus [17] = test: Antiviral activity against Influenza virus A/Puerto Rico/8/34 H1N1 infected in dog MDCK cells at 20 ug/mL incubated for 8 hrs post-infection followed by compound washout measured after 24 hrs by hemagglutininating unit assay relative to control; type: functional, A/Puerto Rico/8/1934(H1N1); procedure, shortened: as §3
Influenza A virus [18] = test: Antiviral activity against Influenza virus A/Puerto Rico/8/34 H1N1 infected in dog MDCK cells at 20 ug/mL incubated for 4 hrs post-infection followed by compound washout measured after 24 hrs by hemagglutininating unit assay; type: functional, organism-based; conditions: A/Puerto Rico/8/1934(H1N1); procedure, shortened: as §3
Influenza A virus [19] = test: Antiviral activity against Influenza virus A/Puerto Rico/8/34 H1N1 infected in dog MDCK cells assessed as reduction in nucleoprotein expression at 20 ug/mL after 24 hrs by immunoblotting analysis relative to control; type: functional, organism-based; conditions: A/Puerto Rico/8/1934(H1N1); procedure, shortened: as §1
Influenza A virus [20] = test: Antiviral activity against Influenza virus A/Puerto Rico/8/34 H1N1 infected in dog MDCK cells at 20 ug/mL incubated for 24 hrs post-infection followed by compound washout measured after 24 hrs by hemagglutininating unit assay relative to control; type: functional, A/Puerto Rico/8/1934(H1N1); procedure, shortened: as §3
Influenza A virus [21] = test: Antiviral activity against Influenza virus A/Puerto Rico/8/34 H1N1 infected in dog MDCK cells assessed as reduction in neuraminidase expression at 20 ug/mL after 24 hrs by immunoblotting analysis relative to control; type: functional, A/Puerto Rico/8/1934(H1N1); set-up: scale not given: the % may be the effect or the level left; procedure, shortened: as §1
Influenza A virus [22] = test: Antiviral activity against Influenza virus A/Puerto Rico/8/34 H1N1 infected in dog MDCK cells at 20 ug/mL incubated for 2 hrs post-infection followed by compound washout measured after 24 hrs by hemagglutininating unit assay; type: functional, organism-based; conditions: A/Puerto Rico/8/1934(H1N1); procedure, shortened: as §3
Influenza A virus [23] = test: Antiviral activity against Influenza virus A/Puerto Rico/8/34 H1N1 infected in dog MDCK cells at 20 ug/mL incubated for 6 hrs post-infection followed by compound washout measured after 24 hrs by hemagglutininating unit assay relative to control; type: functional, A/Puerto Rico/8/1934(H1N1); procedure, shortened: as §3

Compound: O=C(/C=C/c1ccc(O)cc1)c1ccc(O)cc1O [ISOLIQUIRITIGENIN]
- Activity (Influenza A virus [1]): 42%
- Activity (MDCK [2]): Toxic
- Activity (Influenza A virus [3]): inactive
- inhibition at 10 µg/mL (Influenza A virus [4]): 75%
- Activity (Influenza A virus [5]): 55%
- inhibition (MDCK [6]): Active
- Activity (Influenza A virus [7]): inactive
- Activity (Influenza A virus [8]): inactive
- Activity (Influenza A virus [9]): inactive
- Activity (Influenza A virus [10]): inactive
- Activity (Influenza A virus [11]): 30%
- Activity (Influenza A virus [12]): 75%
- Activity (MDCK [13]): Active

Compound: O=C1/C(=C/c2ccc(O)c(O)c2)COC/C1=C\c1ccc(O)c(O)c1
- Activity (Influenza A virus [14]): 25%
- Activity (Influenza A virus [15]): 62%
- Activity (MDCK [16]): Toxic
- Activity (Influenza A virus [17]): 55%
- Activity (Influenza A virus [18]): inactive
- Activity (Influenza A virus [19]): Active
- Activity (Influenza A virus [20]): 75%
- Activity (Influenza A virus [21]): 56%
- Activity (Influenza A virus [22]): inactive
- Activity (Influenza A virus [23]): 30%
- Activity (MDCK [13]): Active
